Screening data as filed in PubChem BioAssay.
DENV2 CPE: DENV2-induced cell death inhibition; 1.7% of 350,000 active; AID 651640; CPE inhibition, % at 9.99 µM; DENV2-infected cells, cytopathic effect rescue, plate reader; in the data active = CPE inhibition above about 20%, passing the limit was not always enough; inconclusive = no clear call, values can overlap the other calls; tested in BHK-21 cells
PGC1a acetyl inh: modulators of PGC1a acetylation | AID 651687 | inhibition, % at 15.6 µM | U2OS PGC1a acetylation, AlphaScreen anti-acetyl-lysine; with virally co-expressed GCN5 acetyltransferase | 0.17% of 350,000 active;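 active = every replicate shows inhibition of at least 40%; inconclusive = mean inhibition at least 40% but some replicate below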
PglD DTNB: blocks C. jejuni PglD acetyltransferase activity. purified PglD enzyme, DTNB colorimetric CoA detection. inhibition, % at 12.5 µM. 0.098% of 360,000 active; in the data active = inhibition above about 16%, passing the limit was not always enough; inconclusive = no clear call, values can overlap the other calls
rRNA inh HTS: inhibits bacterial ribosomal RNA function over humanized ribosomes; GFP signal change (wild-type ribosome), % (concentration not given with the values); 1.6% of 350,000 active; E. coli WT GFP vs humanized-ribosome RFP mutants, fluorescence, 24 h; hits give low values; DMSO median 0, no signal -100;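 active = significant combined selectivity score with lowered wild-type GFP, culture density cut under 30%, mutant RFP and density less affected; inactive = any of these conditions unmet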
HIV Env fusion: blocks HIV Env-driven cell-cell fusion; inhibition, % at 12.3 µM; HeLa-JRFL Env/CEM21 cell fusion, luciferase; 1.1% of 360,000 active;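 active = mean replicate inhibition score of at least 50 and every replicate individually at or above 50; inconclusive = only one of the two criteria met; inactive = mean below 50 and not all replicates reaching 50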
FN deposit inh: fibronectin deposition inhibition. 0.086% of 350,000 active. inhibition, % at 12.6 µM. AH1F fibroblasts, Alexa488-fibronectin deposition fluorescence, overnight;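 active = mean inhibition across replicates of 30% or more, regardless of how many single replicates reach that level; inconclusive = mean under 30% yet at least half of replicates reach 30%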
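Material – AH1F fibroblast monolayer, labelled fibronectin deposition · Reagent – labelled fibronectin 24 nM · Timing – 1 h adhesion, overnight exposure · Measured by – fluorescence at 485 nm excitation, 525 nm emission · Read-out – inhibition of fibronectin deposition signal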
Of the large screens only hits and unclear results are named; the others gave an inactive call. A selection: hits, their analogues and other compounds. The true share with any hit is near 3.5%.

O=C(NCCc1ccccc1)[C@@H]1[C@@H](CO)[C@@H]2Cn3c(cccc3=O)[C@@H]2N1Cc1cccnc1	none (no result: PGC1a acetyl inh, HIV Env fusion, FN deposit inh)
CN(C)C(=O)c1ccc(-c2ccccc2[C@@H]2[C@@H](CO)N(C(=O)C3CCCC3)[C@H]2C#N)cc1	none (no result: PGC1a acetyl inh, PglD DTNB, HIV Env fusion)
COc1ccc(/C=C/c2nc(S(=O)(=O)c3ccccc3)c(NCCCN(C)C)o2)cc1OC	HIV Env fusion 74
COCCN(C[C@H]1[C@H](c2ccccc2)[C@H](CO)N1C(C)=O)C(=O)c1ccncc1	DENV2 CPE 25 (no result: HIV Env fusion)
CC[C@H](C)Cc1cn([C@@H](CCCN=C(N)N)C(=O)NCCCCCCCCCCC(=O)N2CCNCC2)nn1	rRNA inh HTS -37.1 (no result: PGC1a acetyl inh)
COc1ccc(CC(=O)NNC(=O)COc2ccc(C)cc2)cc1S(=O)(=O)N1CCOCC1	DENV2 CPE 40 (no result: HIV Env fusion)
COCCCNc1nc2c(c(=O)n(Cc3ccc(Cl)cc3)c(=O)n2C)n1C	none
CC1(C(=O)NCc2ccccc2)CN(S(C)(=O)=O)CC(=O)N1CCc1ccccc1F (stereo not given)	DENV2 CPE 74.3 (no result: PGC1a acetyl inh, PglD DTNB)
COc1ccc(C(=O)C/C(=C\C(=O)c2ccc(C)cc2)c2ccccc2)cc1	HIV Env fusion 103 (no result: DENV2 CPE, rRNA inh HTS)
Cc1cc(Cl)ccc1Nc1ncccc1C(N)=O	none (no result: PGC1a acetyl inh, PglD DTNB)
Cc1cccc(S(=O)(=O)N2C[C@H]3[C@@H](c4ccccc42)[C@H](CO)N3C(=O)CC2CC2)c1	DENV2 CPE inconclusive (no result: HIV Env fusion, FN deposit inh)
CNC[C@@H]1Oc2ccc(NC(=O)CCCN(C)C)cc2C(=O)N([C@H](C)CO)C[C@@H]1C	none
CN1C(=O)c2cc(NC(=O)C3CCOCC3)ccc2OC[C@H]2O[C@@H](CC(=O)O)CC[C@@H]21	DENV2 CPE inconclusive
C[C@@H]1CN([C@@H](C)CO)C(=O)Cc2cc(NC(=O)C3CC3)ccc2O[C@@H]1CN(C)Cc1ccc(C(=O)O)cc1	none
CCOC(=O)C1=C(c2ccccc2)c2ccccc2N(S(=O)(=O)C(F)(F)F)C1C(=O)OCC (stereo not given)	HIV Env fusion 60 (no result: FN deposit inh)
C[C@@H]1CN([C@H](C)CO)C(=O)c2cc(NC(=O)Nc3ccc(F)cc3)ccc2O[C@@H]1CN(C)Cc1ccc2c(c1)OCO2	none (no result: HIV Env fusion)
Oc1cc(O)cc(C=Cc2ccc(O)c(O)c2)c1	rRNA inh HTS -29 (no result: PGC1a acetyl inh, PglD DTNB)
COCC(=O)N(C)C[C@@H]1Oc2cc(C#C[C@H](C)O)ccc2S(=O)(=O)N([C@H](C)CO)C[C@H]1C	none
O=C(COC(=O)c1cc(S(=O)(=O)N2CCCCC2)ccc1N1CCOCC1)NCCc1ccc(F)cc1	rRNA inh HTS -20.5 (no result: PGC1a acetyl inh, PglD DTNB, FN deposit inh)
COc1cc(/C=C(\C#N)C(N)=O)ccc1OS(=O)(=O)c1ccc(C)cc1	rRNA inh HTS -24 (no result: HIV Env fusion)
COc1ccc(C(O)(C2CCCCC2)C(CN2CCOCC2)c2ccccc2)cc1 (stereo not given)	HIV Env fusion 74 (no result: PGC1a acetyl inh)
CN(C)C(=O)c1cc2c(c(-c3cccc(C4=CCCC4)c3)n1)[C@H](CCO)N([S@@](=O)C(C)(C)C)C2	none
O=C(C(=O)N1CCC(CNS(=O)(=O)c2ccccc2)CC1)c1cc2ccccc2o1	rRNA inh HTS -13 (no result: PGC1a acetyl inh, PglD DTNB)
CCCC(=O)N(CCN(Cc1ccccc1)C(=O)CCC)Cc1ccccc1	none (no result: DENV2 CPE, rRNA inh HTS, HIV Env fusion, FN deposit inh)
Cc1noc(C)c1NC(=O)Nc1cccc2c1O[C@@H](CN(C)S(C)(=O)=O)[C@H](C)CN([C@@H](C)CO)C2=O	none (no result: FN deposit inh)
CCN(CC)CCN(C(=O)c1ccc(Br)s1)c1nc2cc3c(cc2s1)OCO3	none (no result: PGC1a acetyl inh, PglD DTNB)
CC1CCc2c(sc(NC(=O)CSc3ncn[nH]3)c2C#N)C1 (stereo not given)	rRNA inh HTS -19, HIV Env fusion 65
COc1ccccc1-c1ccc2c(c1)O[C@H](CN(C)C(C)=O)[C@@H](C)CN([C@@H](C)CO)S2(=O)=O	none
O=C(CCCOc1ccc(Cl)cc1Cl)NCCc1nnc2ccccn12	none (no result: PGC1a acetyl inh, PglD DTNB)
Cc1cccc(S(=O)(=O)N2CC[C@@H]3[C@@H](CO)N(C)c4ccc(-c5ccc(C#N)cc5)cc4[C@@H]32)c1	DENV2 CPE 45 (no result: HIV Env fusion)
Cc1cc(C)nc(SCCC(=O)Nc2cccc3ccccc23)n1	none (no result: DENV2 CPE, rRNA inh HTS, HIV Env fusion, FN deposit inh)
NS(=O)(=O)c1ccc(CCNC(=O)CN2CCN(c3cccc(Cl)c3)CC2)cc1	none (no result: PGC1a acetyl inh, PglD DTNB)
COc1cc(C2Nc3cccc4cccc(c34)N2)ccc1OC(C)=O	PGC1a acetyl inh 56 (no result: DENV2 CPE, rRNA inh HTS, HIV Env fusion, FN deposit inh)
COc1ccccc1S(=O)(=O)N[C@H]1CC[C@H](CC(=O)N2CCOCC2)O[C@H]1CO	none (no result: FN deposit inh)
COc1ccc2oc(C(=O)OC(C)C(=O)N3CCC(C)CC3)c(C)c2c1 (stereo not given)	DENV2 CPE 34 (no result: rRNA inh HTS)
CN(C)c1ccc(C#Cc2ccc3cc(CCCO)oc(=O)c3c2)cc1	DENV2 CPE 78
C[C@@H]1CCCCO[C@H](CN(C)Cc2ccccc2)[C@@H](C)CN([C@@H](C)CO)C(=O)c2cc(NS(=O)(=O)c3cn(C)cn3)ccc2O1	none
O=C(Nc1cc(F)ccc1F)N1CCCCN2[C@H](CO)[C@H](c3ccc(-c4ccccc4)cc3)[C@H]2C1	DENV2 CPE 62 (no result: HIV Env fusion, FN deposit inh)
N#CC(C#N)=C1C=CC=CN1/C(=C\c1ccco1)C(=O)c1ccc(Cl)cc1	FN deposit inh 36.4 (no result: PGC1a acetyl inh, PglD DTNB)
CCO[C@H]1OC(C(=O)NCc2nc3ccccc3[nH]2)=C[C@@H](c2ccc(C(F)(F)F)cc2)[C@@H]1CCCO	none
CCS(=O)(=O)N1CCCCN2[C@H](C1)[C@@H](c1ccc(C#CC(C)(C)O)cc1)[C@@H]2CO	none (no result: HIV Env fusion, FN deposit inh)
O=C(O)c1cccc(NN=C2c3ccccc3-c3ccccc32)c1	rRNA inh HTS -52.6 (no result: PglD DTNB, FN deposit inh)
CC(C)NC(=O)N1C[C@H]2[C@@H](c3ccccc31)[C@@H](CO)N2C(=O)Nc1ccccc1	none (no result: HIV Env fusion, FN deposit inh)
CNC[C@@H]1Oc2ccc(NS(C)(=O)=O)cc2CC(=O)N([C@H](C)CO)C[C@@H]1C	none (no result: FN deposit inh)
Cc1cccn2c(=O)c(/C=C(\C#N)C(=O)NCc3ccco3)c(N3CCCCCC3)nc12	rRNA inh HTS -30
COc1ccc(OC(=O)N(C)C[C@H]2OCc3ccccc3-c3ccccc3C(=O)N([C@@H](C)CO)C[C@@H]2C)cc1	none (no result: DENV2 CPE, PGC1a acetyl inh, PglD DTNB, HIV Env fusion)
c1cncc(CNc2ncnc3ccc(-c4ccoc4)cc23)c1	DENV2 CPE inconclusive, PGC1a acetyl inh 55
Cc1noc(NS(=O)(=O)c2ccc(N/C=C\C(=O)c3cccc4ccccc34)cc2)c1C	rRNA inh HTS -21
Cc1noc(C)c1NC(=O)Nc1ccc2c(c1)C(=O)N([C@@H](C)CO)C[C@@H](C)[C@H](CN(C)C(=O)Nc1c(C)noc1C)OCCCC[C@@H](C)O2	DENV2 CPE 30
COc1ccc(C(=O)N2C[C@@H]3[C@H](c4ccccc42)[C@@H](CO)N3Cc2ccccc2)cc1	none (no result: HIV Env fusion, FN deposit inh)
CC(C)CNC(=O)COC(=O)c1cc(S(=O)(=O)N2CCCCC2)ccc1N1CCOCC1	none (no result: DENV2 CPE, rRNA inh HTS, HIV Env fusion, FN deposit inh)
NS(=O)(=O)c1cc(C(=O)OCC(=O)Nc2ccc(Cl)cc2[N+](=O)[O-])ccc1Cl	none (no result: PGC1a acetyl inh, PglD DTNB)
COc1c(OC2OC(C(=O)O)C(O)C(O)C2O)cc(O)c2c(=O)cc(-c3ccccc3)oc12 (stereo not given)	DENV2 CPE 25.4
